Experimental data published in ChEMBL document CHEMBL3351900, “Conjugation of a nonspecific antiviral sapogenin with a specific HIV fusion inhibitor: a promising strategy for discovering new antiviral therapeutics” (J Med Chem, 2014).
Square brackets hold non-standard residues; d marks the D form. Peptide text beside a SMILES is read from it. * marks the point of attachment. X1 = C=CCOC(=O)[C@]12CC[C@@H](C(=C)C)[C@@H]1[C@H]1CC[C@@H]3[C@@]4(C)CC[C@H](OC(=O)CCc5cn(CC(=O)*)nn5)C(C)(C)[C@@H]4CC[C@@]3(C)[C@]1(C)CC2; X9 = C=CCOC(=O)[C@]12CC[C@@H](C)[C@H](C)[C@H]1C1=CC[C@@H]3[C@@]4(C)CC[C@H](OC(=O)CCc5cn(CC(=O)*)nn5)C(C)(C)[C@@H]4CC[C@@]3(C)[C@]1(C)CC2; X3 = C=C(C)[C@@H]1CC[C@]2(C(=O)O)CC[C@]3(C)[C@H](CC[C@@H]4[C@@]5(C)CC[C@H](OC(=O)CCc6cn(CC(=O)*)nn6)C(C)(C)[C@@H]5CC[C@]43C)[C@@H]12; X5 = C=C(C)[C@@H]1CC[C@]2(C(=O)OCc3cn(CC(=O)*)nn3)CC[C@]3(C)[C@H](CC[C@@H]4[C@@]5(C)CC[C@H](OC(C)=O)C(C)(C)[C@@H]5CC[C@]43C)[C@@H]12; X4 = C=C(C)[C@@H]1CC[C@]2(C(=O)OCc3cn(CC(=O)*)nn3)CC[C@]3(C)[C@H](CC[C@@H]4[C@@]5(C)CC[C@H](O)C(C)(C)[C@@H]5CC[C@]43C)[C@@H]12; βAla = NCCC(=O)O

How the values were obtained:
[1] = system: Human immunodeficiency virus 1; assay: Antiviral activity against HIV1 3B infected in human MT2 cells assessed as inhibition of viral p24 antigen production by ELISA; type: functional, organism-based; details: Human immunodeficiency virus 1, 3B
Procedure, shortened: (§1)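 MT-2 cells (1 × 10⁴) infected with 100 TCID₅₀ virus with or without peptides at graded concentrations. Culture supernatants collected on day 4 postinfection; p24 antigen quantified by ELISA. Percent inhibition and EC₅₀ calculated; tested in triplicate, mean ± standard deviation.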

[2] = Cytotoxicity against human MT2 cells after 4 days by XTT assay; type: cell-based
Procedure, shortened: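 MT-2 cells (5 × 10⁵/mL) mixed with equal volumes of graded conjugate concentrations and held at 37 °C for 4 days. XTT (1 mg/mL) with 0.02 μM phenazine methosulfate added for 4 h, then A450 read. CC50 calculated from the dose–response.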

[3] = system: Human immunodeficiency virus 1; assay: Antiviral activity against HIV1 BaL infected in human […] cells assessed as inhibition of viral replication; type: functional, organism-based; details: Human immunodeficiency virus 1, BaL; procedure, shortened: as §1
[4] = Selectivity index, ratio of CC50 for human MT2 cells to EC50 for HIV1 3B infected in human MT2 cells; type: toxicity, cell-based; details: read-out: Ratio CC50/EC50

| SMILES | EC50 [1] [nM] | CC50 at 96 h [2] [nM] | EC50 [3] [nM] | selectivity ratio [4] |
| --- | --- | --- | --- | --- |
| C=C(C)[C@@H]1CC[C@]2(C(=O)O)CC[C@]3(C)[C@H](CC[C@@H]4[C@@]5(C)CC[C@H](OC(=O)CCc6cn(CC(=O)NCCCC[C@H](NC(=O)CCNC(=O)[C@H](CC(C)C)NC(=O)[C@H](CC(C)C)NC(=O)[C@H](CCC(=O)O)NC(=O)[C@H](CCC(N)=O)NC(=O)[C@H](CCC(=O)O)NC(=O)[C@H](CC(N)=O)NC(=O)[C@H](CCCCN)NC(=O)[C@H](CCC(=O)O)NC(=O)[C@H](CCC(N)=O)NC(=O)[C@H](CCC(N)=O)NC(=O)[C@H](CC(N)=O)NC(=O)[C@H](CCC(N)=O)NC(=O)[C@H](CO)NC(=O)[C@H](CCC(=O)O)NC(=O)[C@H](CCC(=O)O)NC(=O)[C@@H](NC(=O)[C@H](CC(C)C)NC(=O)[C@H](CO)NC(=O)[C@H](Cc7cnc[nH]7)NC(=O)[C@@H](NC(=O)[C@H](CC(C)C)NC(=O)[C@H](CO)NC(=O)[C@@H](NC(=O)[C@H](Cc7ccc(O)cc7)NC(=O)[C@H](CC(N)=O)NC(=O)[C@H](CC(N)=O)NC(C)=O)[C@@H](C)O)[C@@H](C)CC)[C@@H](C)CC)C(N)=O)nn6)C(C)(C)[C@@H]5CC[C@]43C)[C@@H]12 (Ac-NNYTSLIHSLIEESQNQQEKNEQELL[βAla]K(X3)-NH2) | 61.6 | > 25000 | 83.1 | > 406 |
| C=C(C)[C@@H]1CC[C@]2(C(=O)OCc3cn(CC(=O)NCCCC[C@H](NC(=O)CCNC(=O)[C@H](CC(C)C)NC(=O)[C@H](CC(C)C)NC(=O)[C@H](CCC(=O)O)NC(=O)[C@H](CCC(N)=O)NC(=O)[C@H](CCC(=O)O)NC(=O)[C@H](CC(N)=O)NC(=O)[C@H](CCCCN)NC(=O)[C@H](CCC(=O)O)NC(=O)[C@H](CCC(N)=O)NC(=O)[C@H](CCC(N)=O)NC(=O)[C@H](CC(N)=O)NC(=O)[C@H](CCC(N)=O)NC(=O)[C@H](CO)NC(=O)[C@H](CCC(=O)O)NC(=O)[C@H](CCC(=O)O)NC(=O)[C@@H](NC(=O)[C@H](CC(C)C)NC(=O)[C@H](CO)NC(=O)[C@H](Cc4cnc[nH]4)NC(=O)[C@@H](NC(=O)[C@H](CC(C)C)NC(=O)[C@H](CO)NC(=O)[C@@H](NC(=O)[C@H](Cc4ccc(O)cc4)NC(=O)[C@H](CC(N)=O)NC(=O)[C@H](CC(N)=O)NC(C)=O)[C@@H](C)O)[C@@H](C)CC)[C@@H](C)CC)C(N)=O)nn3)CC[C@]3(C)[C@H](CC[C@@H]4[C@@]5(C)CC[C@H](O)C(C)(C)[C@@H]5CC[C@]43C)[C@@H]12 (Ac-NNYTSLIHSLIEESQNQQEKNEQELL[βAla]K(X4)-NH2) | 154 | > 25000 | 135 | > 50 |
| C=C(C)[C@@H]1CC[C@]2(C(=O)OCc3cn(CC(=O)NCCCC[C@H](NC(=O)CCNC(=O)[C@H](CC(C)C)NC(=O)[C@H](CC(C)C)NC(=O)[C@H](CCC(=O)O)NC(=O)[C@H](CCC(N)=O)NC(=O)[C@H](CCC(=O)O)NC(=O)[C@H](CC(N)=O)NC(=O)[C@H](CCCCN)NC(=O)[C@H](CCC(=O)O)NC(=O)[C@H](CCC(N)=O)NC(=O)[C@H](CCC(N)=O)NC(=O)[C@H](CC(N)=O)NC(=O)[C@H](CCC(N)=O)NC(=O)[C@H](CO)NC(=O)[C@H](CCC(=O)O)NC(=O)[C@H](CCC(=O)O)NC(=O)[C@@H](NC(=O)[C@H](CC(C)C)NC(=O)[C@H](CO)NC(=O)[C@H](Cc4cnc[nH]4)NC(=O)[C@@H](NC(=O)[C@H](CC(C)C)NC(=O)[C@H](CO)NC(=O)[C@@H](NC(=O)[C@H](Cc4ccc(O)cc4)NC(=O)[C@H](CC(N)=O)NC(=O)[C@H](CC(N)=O)NC(C)=O)[C@@H](C)O)[C@@H](C)CC)[C@@H](C)CC)C(N)=O)nn3)CC[C@]3(C)[C@H](CC[C@@H]4[C@@]5(C)CC[C@H](OC(C)=O)C(C)(C)[C@@H]5CC[C@]43C)[C@@H]12 (Ac-NNYTSLIHSLIEESQNQQEKNEQELL[βAla]K(X5)-NH2) | 41.4 | > 25000 | 20.8 | > 603 |
| C=CCOC(=O)[C@]12CC[C@@H](C)[C@H](C)[C@H]1C1=CC[C@@H]3[C@@]4(C)CC[C@H](OC(=O)CCc5cn(CC(=O)NCCCC[C@H](NC(=O)CCNC(=O)[C@H](CC(C)C)NC(=O)[C@H](CC(C)C)NC(=O)[C@H](CCC(=O)O)NC(=O)[C@H](CCC(N)=O)NC(=O)[C@H](CCC(=O)O)NC(=O)[C@H](CC(N)=O)NC(=O)[C@H](CCCCN)NC(=O)[C@H](CCC(=O)O)NC(=O)[C@H](CCC(N)=O)NC(=O)[C@H](CCC(N)=O)NC(=O)[C@H](CC(N)=O)NC(=O)[C@H](CCC(N)=O)NC(=O)[C@H](CO)NC(=O)[C@H](CCC(=O)O)NC(=O)[C@H](CCC(=O)O)NC(=O)[C@@H](NC(=O)[C@H](CC(C)C)NC(=O)[C@H](CO)NC(=O)[C@H](Cc6cnc[nH]6)NC(=O)[C@@H](NC(=O)[C@H](CC(C)C)NC(=O)[C@H](CO)NC(=O)[C@@H](NC(=O)[C@H](Cc6ccc(O)cc6)NC(=O)[C@H](CC(N)=O)NC(=O)[C@H](CC(N)=O)NC(C)=O)[C@@H](C)O)[C@@H](C)CC)[C@@H](C)CC)C(N)=O)nn5)C(C)(C)[C@@H]4CC[C@@]3(C)[C@]1(C)CC2 (Ac-NNYTSLIHSLIEESQNQQEKNEQELL[βAla]K(X9)-NH2) | 2.18 | 7920 | 2.51 | 3630 |
| C=CCOC(=O)[C@]12CC[C@@H](C(=C)C)[C@@H]1[C@H]1CC[C@@H]3[C@@]4(C)CC[C@H](OC(=O)CCc5cn(CC(=O)NCCC(=O)N[C@@H](CC(N)=O)C(=O)N[C@@H](CC(N)=O)C(=O)N[C@@H](Cc6ccc(O)cc6)C(=O)N[C@H](C(=O)N[C@@H](CO)C(=O)N[C@@H](CC(C)C)C(=O)N[C@H](C(=O)N[C@@H](Cc6cnc[nH]6)C(=O)N[C@@H](CO)C(=O)N[C@@H](CC(C)C)C(=O)N[C@H](C(=O)N[C@@H](CCC(=O)O)C(=O)N[C@@H](CCC(=O)O)C(=O)N[C@@H](CO)C(=O)N[C@@H](CCC(N)=O)C(=O)N[C@@H](CC(N)=O)C(=O)N[C@@H](CCC(N)=O)C(=O)N[C@@H](CCC(N)=O)C(=O)N[C@@H](CCC(=O)O)C(=O)N[C@@H](CCCCN)C(=O)N[C@@H](CC(N)=O)C(=O)N[C@@H](CCC(=O)O)C(=O)N[C@@H](CCC(N)=O)C(=O)N[C@@H](CCC(=O)O)C(=O)N[C@@H](CC(C)C)C(=O)N[C@@H](CC(C)C)C(N)=O)[C@@H](C)CC)[C@@H](C)CC)[C@@H](C)O)nn5)C(C)(C)[C@@H]4CC[C@@]3(C)[C@]1(C)CC2 ({X1-βAla}-NNYTSLIHSLIEESQNQQEKNEQELL-NH2) | 242 | > 25000 | 519 | > 103 |
| C=C(C)[C@@H]1CC[C@]2(C(=O)OCc3cn(CC(=O)NCCC(=O)N[C@@H](CC(N)=O)C(=O)N[C@@H](CC(N)=O)C(=O)N[C@@H](Cc4ccc(O)cc4)C(=O)N[C@H](C(=O)N[C@@H](CO)C(=O)N[C@@H](CC(C)C)C(=O)N[C@H](C(=O)N[C@@H](Cc4cnc[nH]4)C(=O)N[C@@H](CO)C(=O)N[C@@H](CC(C)C)C(=O)N[C@H](C(=O)N[C@@H](CCC(=O)O)C(=O)N[C@@H](CCC(=O)O)C(=O)N[C@@H](CO)C(=O)N[C@@H](CCC(N)=O)C(=O)N[C@@H](CC(N)=O)C(=O)N[C@@H](CCC(N)=O)C(=O)N[C@@H](CCC(N)=O)C(=O)N[C@@H](CCC(=O)O)C(=O)N[C@@H](CCCCN)C(=O)N[C@@H](CC(N)=O)C(=O)N[C@@H](CCC(=O)O)C(=O)N[C@@H](CCC(N)=O)C(=O)N[C@@H](CCC(=O)O)C(=O)N[C@@H](CC(C)C)C(=O)N[C@@H](CC(C)C)C(N)=O)[C@@H](C)CC)[C@@H](C)CC)[C@@H](C)O)nn3)CC[C@]3(C)[C@H](CC[C@@H]4[C@@]5(C)CC[C@H](O)C(C)(C)[C@@H]5CC[C@]43C)[C@@H]12 ({X4-βAla}-NNYTSLIHSLIEESQNQQEKNEQELL-NH2) | 475 | > 25000 | 456 | > 52 |
| C=C(C)[C@@H]1CC[C@]2(C(=O)OCc3cn(CC(=O)NCCC(=O)N[C@@H](CC(N)=O)C(=O)N[C@@H](CC(N)=O)C(=O)N[C@@H](Cc4ccc(O)cc4)C(=O)N[C@H](C(=O)N[C@@H](CO)C(=O)N[C@@H](CC(C)C)C(=O)N[C@H](C(=O)N[C@@H](Cc4cnc[nH]4)C(=O)N[C@@H](CO)C(=O)N[C@@H](CC(C)C)C(=O)N[C@H](C(=O)N[C@@H](CCC(=O)O)C(=O)N[C@@H](CCC(=O)O)C(=O)N[C@@H](CO)C(=O)N[C@@H](CCC(N)=O)C(=O)N[C@@H](CC(N)=O)C(=O)N[C@@H](CCC(N)=O)C(=O)N[C@@H](CCC(N)=O)C(=O)N[C@@H](CCC(=O)O)C(=O)N[C@@H](CCCCN)C(=O)N[C@@H](CC(N)=O)C(=O)N[C@@H](CCC(=O)O)C(=O)N[C@@H](CCC(N)=O)C(=O)N[C@@H](CCC(=O)O)C(=O)N[C@@H](CC(C)C)C(=O)N[C@@H](CC(C)C)C(N)=O)[C@@H](C)CC)[C@@H](C)CC)[C@@H](C)O)nn3)CC[C@]3(C)[C@H](CC[C@@H]4[C@@]5(C)CC[C@H](OC(C)=O)C(C)(C)[C@@H]5CC[C@]43C)[C@@H]12 ({X5-βAla}-NNYTSLIHSLIEESQNQQEKNEQELL-NH2) | 501 | > 25000 | 99 | > 52 |
